Article PMC2858063 (Steroids, 2010)
“Also recorded” adds a separate entry of the source. Read-outs that look alike come from different tables or passages of the source.

Key:
hu-mPRα [1] = target: T1, hu-mPRα (Homo sapiens, UniProt Q86WK9); experiment: hu-mPRα steroid binding assay; settings: for RBA (Relative Binding Affinity): compared with progesterone (=100), human mPRα; for binding to hu-mPRα (in words): this study, Fig. 1, Table 1
T1 sequence (Q86WK9 1-346): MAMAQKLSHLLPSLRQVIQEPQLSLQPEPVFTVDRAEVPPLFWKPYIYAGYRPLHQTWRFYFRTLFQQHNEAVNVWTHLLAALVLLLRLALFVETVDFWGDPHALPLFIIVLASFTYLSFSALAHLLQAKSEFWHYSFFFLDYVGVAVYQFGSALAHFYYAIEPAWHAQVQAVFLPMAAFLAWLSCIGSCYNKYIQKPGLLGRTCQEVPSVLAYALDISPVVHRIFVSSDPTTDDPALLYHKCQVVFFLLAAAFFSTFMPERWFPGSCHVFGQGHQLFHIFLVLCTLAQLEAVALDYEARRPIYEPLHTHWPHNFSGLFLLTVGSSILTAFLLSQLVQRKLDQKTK

hu-mPRα [2] = target: T1, hu-mPRα; experiment: MAPK activation assay; assay type: cell-based; settings: 100 nM, 10 min, mPRα-transfected MDA-MB-231 cells
Outline: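 Control and mPRα-transfected MDA-MB-231 cells were serum-starved 5–6 days, then treated 10 min with progestins (100 nM; 1–100 nM for concentration-response), with EGF as positive control. Lysis was in RIPA buffer plus protease inhibitors. Lysate (10 μg/lane, non-reducing) ran on duplicate SDS gels, was blotted, and was probed for total or phospho-p42/44 with rabbit monoclonals, then HRP anti-rabbit 1 h. Detection was by chemiluminescence on film. Runs were repeated 3–4 times, with statistics versus vehicle.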

human nPR [3] = target: T2, human nPR (Homo sapiens, UniProt P06401); experiment: nPR steroid binding assay; settings: that of progesterone
T2 sequence (P06401 679-933 limits assumed): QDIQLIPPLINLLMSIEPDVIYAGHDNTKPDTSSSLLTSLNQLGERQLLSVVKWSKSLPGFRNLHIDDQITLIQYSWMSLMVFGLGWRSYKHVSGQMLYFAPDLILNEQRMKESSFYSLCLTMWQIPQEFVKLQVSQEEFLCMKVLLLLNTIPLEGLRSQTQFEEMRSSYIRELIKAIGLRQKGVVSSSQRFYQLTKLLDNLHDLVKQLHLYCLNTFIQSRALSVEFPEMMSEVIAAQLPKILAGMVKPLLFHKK

hu-mPRα [4] = target: T1, hu-mPRα; settings: cited from earlier work; for binding affinity for nPR compared with mPRα: selectivity in words
human nPR [5] = target: T2, human nPR; settings: cited from earlier work; for pIC50 (mean): 50% displacement of [3H] Org 2058, extracted from log RBA; for logRBA: RBA (%) compared with that of Org 2058 (=100%)

Molecule	RBA (Relative Binding Affinity) (hu-mPRα [1])	binding to hu-mPRα (in words) (hu-mPRα [1])	pIC50 (mean) (human nPR [5])	logRBA (human nPR [5])	other results
3,20-dioxopregn-4-ene-18-carbonitrile	1.8%	low binding affinities			
18a-methylprogesterone [18a-Methylprogesterone (Org OE 64-0)]	2009%	affinities higher than that of progesterone			MAPK activation (phosphorylation of ERK) (hu-mPRα [2]): mPRα agonists; relative binding affinity for nPR (human nPR [3]): 20.8%
C#CC1(O)CC[C@H]2[C@@H]3CCC4=CC(=O)CC[C@@H]4[C@H]3CC[C@@]21CC (mixture of isomers) [norgestrel]					binding affinity for nPR compared with mPRα (hu-mPRα [4]): greater binding affinity for nPR than mPRα
CC(=O)[C@H]1CC[C@H]2[C@@H]3CCC4=CC(=O)[C@H](O)C[C@]4(C)[C@H]3CC[C@]12C [2α-hydroxyprogesterone]					binding to hu-mPRα (in words) (hu-mPRα [4]; earlier series): poor binding
CC(=O)[C@H]1CC[C@H]2[C@@H]3CCC4=CC(=O)[C@H](C#N)C[C@]4(C)[C@H]3CC[C@]12C [3,20-Dioxopregn-4-ene-2α-carbonitrile]	<1%	inactivity			
CC(=O)[C@H]1CC[C@H]2[C@@H]3CC[C@H]4C[C@H](O)CC[C@]4(C)[C@H]3CC[C@]12C [3α-Hydroxy-5α-pregnan-20-one]	7.6%				IC50 (hu-mPRα [1]): 1150 nM
CC(=O)[C@H]1CC[C@H]2[C@@H]3CC[C@H]4C[C@@H](O)CC[C@]4(C)[C@H]3CC[C@]12C [3β-Hydroxy-5α-pregnan-20-one]		absence of binding			
C[C@]12CC[C@H]3[C@@H](CC[C@H]4CC(=O)CC[C@@H]43)[C@@H]1CC[C@@H]2O [5α-Dihydronandrolone]			6.50	−0.22	
C[C@]12CCC(=O)C[C@@H]1CC[C@@H]1[C@@H]2CC[C@]2(C)[C@@H](O)CC[C@@H]12 [5α-Dihydrotestosterone (DHT), 5α-Dihydrotestosterone]			6.16	−0.56	
CC(=O)S[C@@H]1CC2=CC(=O)CC[C@]2(C)[C@H]2CC[C@]3(C)[C@@H](C(C)=O)CC[C@H]3[C@H]12 [7α-Acetylthioprogesterone (Org 33718-0), 7α-Acetylthioprogesterone]	<1%				
CC(=O)[C@H]1CC[C@H]2[C@@H]3CCC4=CC(=O)CC[C@]4(C)[C@H]3[C@@H](O)C[C@]12C [11β-hydroxyprogesterone]					lower binding affinity relative to progesterone (hu-mPRα [4]; mPRα, observed earlier): 10 fold
CCC1CC2C3CCC4=CC(=O)CCC4C3CCC2(C)C1C(=O)CO (stereo not drawn) [16α-ethyl-21-hydroxy-19-norpregn-4-ene-3,20-dione]				2.00	binding to hu-mPRα (in words) (hu-mPRα [4]; earlier series): poor binding affinities; binding affinity for nPR compared with mPRα (hu-mPRα [4]): greater binding affinity for nPR than mPRα
CCCCCC(=O)O[C@]1(C(C)=O)CC[C@H]2[C@@H]3CCC4=CC(=O)CC[C@]4(C)[C@H]3CC[C@@]21C [17-Caproylprogesterone]	4.4%				
C[C@]12CC[C@H]3[C@@H](CCC4=CC(=O)CC[C@@]43C)[C@@H]1CC[C@H]2O [17-Epitestosterone]	2.8%				
CC[C@]1(O)CC[C@H]2[C@@H]3CCC4=CC(=O)CC[C@@H]4[C@H]3CC[C@@]21C [17-Hydroxy-19-nor-17α-pregn-4-en-3-one]			8.24	1.52	
C[C@@H]1C=C2CC(=O)CC[C@]2(C)[C@H]2CC[C@]3(C)[C@@H](O)CC[C@H]3[C@H]12 [17β-Hydroxy-7α-methylandrost-5-en-3-one]	3.0%				IC50 (hu-mPRα [1]): 2880 nM; decrease in binding relative to testosterone (hu-mPRα [1]; mPRα, compared with testosterone of ref 10): 10 fold
CC(C)[C@@H]1C[C@H]2[C@@H]3CCC4=CC(=O)CC[C@@H]4[C@H]3CC[C@]2(C)[C@H]1O [17β-Hydroxy-16α-isopropylestr-4-en-3-one]			7.72	1.00	
C[C@]1(O)CC[C@H]2[C@@H]3CCC4=CC(=O)CC[C@@H]4[C@H]3CC[C@@]21C [17β-Hydroxy-17α-methylestr-4-en-3-one]			7.66	0.94	

Molecule	RBA (Relative Binding Affinity) (hu-mPRα [1])	binding to hu-mPRα (in words) (hu-mPRα [1])	pIC50 (mean) (human nPR [5])	logRBA (human nPR [5])	other results
CC(=O)[C@H]1CC[C@H]2[C@@H]3CCC4=CC(=O)CC[C@]4(CO)[C@H]3CC[C@]12C [19-Hydroxyprogesterone]	0.7%	low binding affinities			
CC(=O)[C@H]1CC[C@H]2[C@@H]3CCC4=CC(=O)CC[C@@H]4[C@H]3CC[C@]12C [19-Norprogesterone]			8.53	1.81	binding affinity for nPR compared with mPRα (hu-mPRα [4]): greater binding affinity for nPR than mPRα
C=CC[C@]1(O)CC[C@H]2[C@@H]3CCC4=CCCC[C@@H]4[C@H]3CC[C@@]21C [Allylestrenol]			7.04	0.32	
C[C@]12CCC(=O)C=C1CC[C@@H]1[C@@H]2CC[C@]2(C)C(=O)CC[C@@H]12 [Androst-4-ene-3,17-dione]		unable to bind	6.02	−0.70	
C[C@]12CCC(=O)C=C1CC[C@@H]1[C@@H]2CC[C@@]2(C)[C@H]1CC[C@]2(O)C(=O)CO [Cortexolone (11-deoxycortisol), 11-deoxycortisol]	1.8%	less potent than deoxycorticosterone			IC50 (hu-mPRα [1]): 4850 nM
C[C@]12CCC(=O)C=C1CC[C@@H]1[C@@H]2[C@@H](O)C[C@@]2(C)[C@H]1CC[C@]2(O)C(=O)CO [Cortisol (hydrocortisone), Cortisol]		complete loss of affinity			
C[C@]12CC[C@@H]3c4ccc(O)cc4CC[C@H]3[C@@H]1CC[C@@H]2O [Estradiol-17β]		no binding affinity			
C#C[C@]1(O)CC[C@H]2[C@@H]3CCC4=CC(=O)CC[C@]4(C)[C@H]3CC[C@@]21C [Ethisterone]					binding affinity for nPR compared with mPRα (hu-mPRα [4]): greater binding affinity for nPR than mPRα
CC[C@]1(O)CC[C@H]2[C@@H]3CCC4=CCCC[C@@H]4[C@H]3CC[C@@]21C [Ethylestrenol]			7.21	0.49	
C#C[C@]1(O)CC[C@H]2[C@@H]3CCC4=CCCC[C@@H]4[C@H]3CC[C@@]21C [Lynestrenol]			6.95	0.23	
CC#C[C@]1(O)CC[C@H]2[C@@H]3CCC4=CC(=O)CCC4=C3[C@@H](c3ccc(N(C)C)cc3)C[C@@]21C [Mifepristone]					binding to hu-mPRα (in words) (hu-mPRα [4]; earlier series, listed as RU486): little or no affinity; also recorded: does not bind
C[C@]12CC[C@H]3[C@@H](CCC4=CC(=O)CC[C@@H]43)[C@@H]1CC[C@@H]2O [Nandrolone, 19-nortestosterone]			7.20	0.48	
CC(=O)[C@H]1CC[C@H]2[C@@H]3CCC4=CC(=O)C=C[C@]4(C)[C@H]3CC[C@]12C [Pregna-1,4-diene-3,20-dione]	93.5%	little or no influence relative to the progesterone response			IC50 (hu-mPRα [1]): 93.5 nM
CC(=O)[C@H]1CC[C@H]2[C@@H]3C=CC4=CC(=O)CC[C@]4(C)[C@H]3CC[C@]12C [Pregna-4,6-diene-3,20-dione]	98.9%	little or no influence relative to the progesterone response			IC50 (hu-mPRα [1]): 88.4 nM
CC(=O)[C@H]1CC[C@H]2[C@@H]3CCC4=CC(=O)CC[C@]4(C)[C@H]3CC[C@]12C [Progesterone]					IC50 (hu-mPRα [1]): 87.4 nM
CCC(=O)[C@@]1(C)CC[C@H]2[C@@H]3CCC4=CC(=O)CCC4=C3CC[C@@]21C [Promegestone]			8.90	2.18	binding to hu-mPRα (in words) (hu-mPRα [4]; earlier series, listed as R5020): little or no affinity; also recorded: poor binding affinities
C[C@]12CC[C@H]3[C@@H](CCC4=CC(=O)CC[C@@]43C)[C@@H]1CC[C@@H]2O [Testosterone]			6.02	−0.70	RBA for hu-mPRα (hu-mPRα [4]; progesterone = 100 %, earlier series): 22.4%
C#C[C@]1(O)CC[C@H]2[C@@H]3CCC4=CC(=O)CC[C@@H]4[C@H]3CC[C@@]21C [norethisterone]					binding affinity for nPR compared with mPRα (hu-mPRα [4]): greater binding affinity for nPR than mPRα
